{"source": "paper PMC9283749", "about": "(Clinical and Translational Science, 2022)", "key": {"[1]": {"tested_on": "skin AXIN2 mRNA expression", "assay": "Exposure-response analysis for biomarker", "type": "in vivo", "settings": "Homo sapiens, read-out: WNT974 concentration resulting in 50% Emax (EC50), skin AXIN2 reduction, estimated mean (90% prediction interval)"}, "Population PK modeling": {"assay": "Population PK modeling", "type": "in vivo, human", "settings": "patients, 5-45 mg oral", "method_in_brief": "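Pooled 1098 plasma concentrations from 66 patients across 10 oral regimens, measured by LC-MS/MS (LLOQ 1.0 ng/ml). Serial sampling to 24 h on C1D1 and C1D15, plus predose troughs. Two-compartment model with first-order absorption, lag time and linear clearance, fitted in log domain by FOCE in NONMEM. Log-normal interindividual variability on Ka, CL, Vc, CLd, Vp and Tlag; baseline covariates screened.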"}, "CYP3A4": {"tested_on": "CYP3A4", "settings": "cited from earlier work"}, "[2]": {"settings": "cited from earlier work"}, "[3]": {"tested_on": "xenograft and Wnt ligand-driven mouse tumor models", "settings": "cited from earlier work"}, "[4]": {"tested_on": "patients with advanced solid tumors", "assay": "Phase I first-in-human study, safety and antitumor activity", "type": "in vivo", "method_in_brief": "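Patients with advanced solid tumours. Without run-in, patients got 5, 7.5, 10, 15, 20, 22.5 or 30 mg continuous q.d.; 30 or 45 mg intermittent q.d. (4 days on/3 off); or 5 mg continuous b.i.d. Adverse events were graded by CTCAE v4.03.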"}, "Porcupine": {"tested_on": "Porcupine", "settings": "read-out: in vitro cellular IC50 for Porcupine; cited from earlier work"}, "CYP3A": {"tested_on": "CYP3A", "settings": "in vitro; cited from earlier work"}, "[5]": {"settings": "cited from earlier work", "remark": "listed apart in the source"}, "[6]": {"tested_on": "patients with advanced solid tumors", "settings": "cited from earlier work"}, "[7]": {"assay": "Simulated steady-state PK from the PopPK model", "type": "in vivo, human", "method_in_brief": "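Steady-state C1D15 plasma profiles simulated from the final population PK model in 200–500 hypothetical patients per continuous once-daily dosing scenario. Cmin, Cmax and AUC24h derived from the simulated profiles.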"}}, "note": "Entries after “also recorded” stand apart in the source; their conditions may differ."}
{"smiles": "Cc1cc(-c2ncc(CC(=O)Nc3ccc(-c4cnccn4)cn3)cc2C)ccn1", "note": "[WNT974]", "values": [{"measurement": "EC50", "setting": "[1]", "result": 0.45, "unit": "ng/mL"}, {"measurement": "Absorption lag time (Tlag), population estimate (%RSE)", "setting": "Population PK modeling", "result": "0.412 (3.2) h"}, {"measurement": "Apparent central clearance (CL/F), population estimate (%RSE)", "setting": "Population PK modeling", "result": "20.7 (3.9) L/h"}, {"measurement": "Central volume of distribution (Vc), population estimate (%RSE)", "setting": "Population PK modeling", "result": "138 (2.0) L"}, {"measurement": "Distribution clearance (CLd), population estimate (%RSE)", "setting": "Population PK modeling", "result": "7.11 (9.4) L/h"}, {"measurement": "Peripheral volume of distribution (Vp), population estimate (%RSE)", "setting": "Population PK modeling", "result": "260 (9.4) L"}, {"measurement": "Absorption rate constant (Ka), population estimate (%RSE)", "setting": "Population PK modeling; 66 patients", "result": "1.60 (17.0) 1/h"}, {"measurement": "metabolism", "setting": "CYP3A4", "result": "extensively metabolized, primarily by CYP3A4"}, {"measurement": "mean unbound Cmin", "setting": "[2]; C1D15, continuous q.d. dose of 5-30 mg", "result": "1.1 to 7.6", "unit": "nM"}, {"measurement": "dose proportionality of exposure", "setting": "[2]; dose range 5-45 mg", "result": "dose proportional"}, {"measurement": "mean t1/2", "setting": "[2]; patients, oral administration", "result": "5 to 8", "unit": "h"}, {"measurement": "median Tmax", "setting": "[2]; patients, oral administration", "result": "1 to 3", "unit": "h"}, {"measurement": "antitumor activity", "setting": "[3]; preclinical tumor models", "result": "exhibited antitumor activity; also recorded: potent antitumor activity"}, {"measurement": "AXIN2 mRNA expression in tumors", "setting": "[3]; xenograft and Wnt ligand-driven mouse tumor models", "result": "reduction of AXIN2 mRNA expression in tumors"}, {"measurement": "maximum tolerated dose (MTD)", "setting": "[4]; dose-escalation part, 5-45 mg", "result": "not established"}, {"measurement": "antitumor activity in patients", "setting": "[4]; dose-escalation study", "result": "limited antitumor activity"}, {"measurement": "IC50", "setting": "Porcupine", "result": 400, "unit": "pM"}, {"measurement": "CYP3A inhibition", "setting": "CYP3A", "result": "moderate reversible inhibitor"}, {"measurement": "elimination half-life (t1/2)", "setting": "[5]; all the animal species (mouse, rat, dog)", "result": "0.6 to 2.2", "unit": "h"}, {"measurement": "oral bioavailability", "setting": "[5]; mouse, rat, and dog", "result": "60–100%"}, {"measurement": "patients with dysgeusia (most common adverse event)", "setting": "[6]; FIH study", "result": "~ 50 % of patients"}, {"measurement": "best response: patients with stable disease", "setting": "[6]; dose-expansion part of the single-agent study", "result": "16 % of patients"}, {"measurement": "Predicted steady-state AUC24h, mean (90% confidence interval)", "setting": "[7]; 5 mg q.d.", "result": "233 (133–445) ng h/ml"}, {"measurement": "Predicted steady-state Cmax, mean (90% confidence interval)", "setting": "[7]; 5 mg q.d.", "result": "28.1 (13.7–59.1) ng/ml"}, {"measurement": "Predicted steady-state Cmin, mean (90% confidence interval)", "setting": "[7]; 5 mg q.d.", "result": "2.83 (0.835–8.02) ng/ml"}, {"measurement": "Predicted steady-state AUC24h, mean (90% confidence interval)", "setting": "[7]; 10 mg q.d.", "result": "468 (254–880) ng h/ml"}, {"measurement": "Predicted steady-state Cmax, mean (90% confidence interval)", "setting": "[7]; 10 mg q.d.", "result": "55.7 (26.1–109) ng/ml"}, {"measurement": "Predicted steady-state Cmin, mean (90% confidence interval)", "setting": "[7]; 10 mg q.d.", "result": "5.78 (1.66–16.3) ng/ml"}, {"measurement": "Predicted steady-state AUC24h, mean (90% confidence interval)", "setting": "[7]; 15 mg q.d.", "result": "699 (394–1294) ng h/ml"}, {"measurement": "Predicted steady-state Cmax, mean (90% confidence interval)", "setting": "[7]; 15 mg q.d.", "result": "80.6 (41.7–166) ng/ml"}, {"measurement": "Predicted steady-state Cmin, mean (90% confidence interval)", "setting": "[7]; 15 mg q.d.", "result": "8.21 (2.60–24.3) ng/ml"}]}
